# CHO parental Ca – ATP-evoked calcium signal inhibitors, parental CHO, primary screen, counter-screen for OX1R antagonist project, cell-based, fluorescence, Fluo-8 calcium dye; parental CHO-K1, ATP-induced calcium, Fluo-8 fluorescence; inhibition, % at 5.6 µM; 0.63% of 330,000 active; AID 463079, 2010;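 active = inhibition above that plate's mean sample inhibition plus 3 SD, cut at about 26% in these data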;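 note: 0% = ATP-challenged DMSO wells and 100% = DMSO wells without ATP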
#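 Test system: untransfected parental CHO cell line; also added: ATP stimulus; dosing: 5.6 µM, single dose; signal: calcium-sensitive Fluo-8 fluorescence; measure: percent inhibition of ATP-evoked calcium rise, normalized to controls; benchmarks: low control ATP plus DMSO, high control DMSO only; replication: one well per compound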
# OX1R antag-1 – antagonists of human orexin 1 receptor (OX1R). OX1R-expressing cells, FRET antagonist read-out. 1.8% of 330,000 active. inhibition, % at 6.6 µM; in the data active = inhibition mostly above about 38%, no sharp cut-off; inactive = mostly below about 40%;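 note: 0% = agonist challenge alone and 100% = reference antagonist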
# Target sequence (O43613 whole entry, looked up): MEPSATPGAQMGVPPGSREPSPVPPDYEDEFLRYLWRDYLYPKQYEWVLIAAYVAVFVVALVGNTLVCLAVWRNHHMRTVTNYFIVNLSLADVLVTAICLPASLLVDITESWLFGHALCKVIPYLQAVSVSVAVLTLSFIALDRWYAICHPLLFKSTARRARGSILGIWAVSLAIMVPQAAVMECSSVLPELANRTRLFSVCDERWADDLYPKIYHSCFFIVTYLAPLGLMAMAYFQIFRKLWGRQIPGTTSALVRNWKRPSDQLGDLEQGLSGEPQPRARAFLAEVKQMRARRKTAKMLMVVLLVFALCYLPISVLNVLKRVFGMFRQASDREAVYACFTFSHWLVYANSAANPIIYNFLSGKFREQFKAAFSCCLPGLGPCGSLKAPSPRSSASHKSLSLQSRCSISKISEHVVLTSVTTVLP
# TAAR1 ag – human TAAR1 agonists, primary screen, Fluo-8 calcium fluorescence, CHO RD-HGA16 cells | vehicle wells 0%, saturating PEA agonist 100% | activation, % at 3 µM | 0.99% of 360,000 active | AID 624467, 2012;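 active = activation above the mean activation of all test compounds in the run plus 3 SD, cut at about 38% in these data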
# Target sequence (Q96RJ0 whole entry, looked up): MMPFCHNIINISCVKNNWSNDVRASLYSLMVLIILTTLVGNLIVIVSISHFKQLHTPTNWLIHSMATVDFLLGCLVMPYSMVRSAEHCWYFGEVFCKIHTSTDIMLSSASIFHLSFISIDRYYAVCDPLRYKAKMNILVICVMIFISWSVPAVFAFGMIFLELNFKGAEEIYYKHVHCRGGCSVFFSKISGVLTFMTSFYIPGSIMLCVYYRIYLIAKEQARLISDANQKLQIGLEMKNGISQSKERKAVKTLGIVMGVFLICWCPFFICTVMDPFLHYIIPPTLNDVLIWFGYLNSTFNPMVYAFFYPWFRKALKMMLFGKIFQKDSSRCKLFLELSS
#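 Assay system: CHO-derived RD-HGA16 cells with stable Gα16 and human TAAR1; timing: 17-24 h seeding, 75 min 37 °C dye, 30 min RT; read-out: % activation from peak over basal fluorescence ratio, DMSO-to-PEA scaled; measured by: kinetic Fluo-8 calcium fluorescence; benchmarks: low control DMSO, high control PEA (EC100); doses: 3 µM single concentration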
# GPR7 antag – GPR7 receptor antagonists, primary screen, cell-based, fluorescence, single concentration; GPR7-expressing cells, fluorescence antagonist assay; inhibition, % at 4.4 µM; Neuropeptides B/W receptor type 1 (Homo sapiens), P48145; 1.1% of 290,000 active; AID 1861, 2009; in the data active = inhibition above about 16%, passing the limit was not always enough;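 note: cells stimulated with the agonist NPW; 0% = agonist with vehicle and 100% = vehicle without agonist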
# TAAR1 antagonist – human TAAR1 antagonists, primary screen, Fluo-8 calcium fluorescence, CHO RD-HGA16 cells | Trace amine-associated receptor 1 (Homo sapiens), Q96RJ0 | antagonist | inhibition, % at 3 µM | 1.5% of 360,000 active;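 active = inhibition above a per-plate cutoff, the mean inhibition of test compounds on that plate plus 3 SD, cut at about 49% in these data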;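 note: 0% = DMSO plus EC80 beta-PEA response and 100% = DMSO alone without agonist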
#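 Test system – hTAAR1-expressing CHO RD-HGA16 cells, Gα16-coupled · Reagent – β-PEA at EC80 concentration, post-compound challenge · Compound dosing – 3 µM, single point · Timing – 140 s kinetic read after compound, 140 s after agonist · Detection – Fluo-8 intracellular calcium dye fluorescence, real-time kinetic reads · Control set – DMSO and EC80 PEA controls · Repeats – n of 1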
# OX1R antag-2 – OX1R (HCRTR1) antagonists, primary screen, fluorescence, CHO/OX1R cells, Fluo-8 calcium, orexin A; Orexin/Hypocretin receptor type 1 (Homo sapiens), O43613; Fluo-8 calcium fluorescence; inhibition, % at 5 µM; 0.43% of 330,000 active; AID 434989, 2010;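 active = inhibition above its plate's threshold, mean inhibition of all tested compounds on the plate plus 3 SD, cut at about 37% in these data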;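 note: 0% = orexin A challenge wells and 100% = SB-334867-A antagonist wells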
# nonsel antag count – nonselective antagonists in TAAR1 counter-screen cells, counter-screen for hTAAR1 antagonist project, cell-based, fluorescence, calcium. shares compounds with TAAR1 antagonist. counterscreen cell line, antagonist mode. inhibition, % at 3 µM. 77% of 2,400 active; in the data active = inhibition above about 22%;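 note: CHO-Ga16 host cells stimulated with ATP at an EC80 level; 0% = agonist EC80 plus vehicle and 100% = vehicle without agonist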
# TAAR1 ant conf – human TAAR1 antagonists, retest of hits, confirmation, cell-based, fluorescence. shares compounds with TAAR1 antagonist. TAAR1-expressing cells, fluorescence antagonist read-out. inhibition, % at 3 µM. 40% of 2,400 active. AID 651785, 2012; in the data active = inhibition above about 49%;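 note: CHO-Ga16 host cells challenged with agonist PEA near its EC80; 0% = agonist at EC80 plus vehicle and 100% = vehicle with no agonist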
# Ga16 nonsel ag – calcium activation in Ga16-expressing cells, counter-screen for TAAR1 antagonist project, cell-based, fluorescence; shares compounds with TAAR1 antagonist; agonist counterscreen; activation, % at 3 µM; 18% of 2,400 active; in the data active = activation above about 12%;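 note: 0% = vehicle wells and 100% = saturating stimulus response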
# TAAR1 ag count – TAAR1 activation by candidate antagonists – cell-based, fluorescence, counter-screen for TAAR1 antagonist project | shares compounds with TAAR1 antagonist | hTAAR1 cell line, agonist mode | activation, % at 3 µM | 2% of 2,400 active | AID 651955, 2012; in the data active = activation above about 37%;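 note: CHO cells stably expressing TAAR1 with calcium dye readout; 0% = DMSO vehicle and 100% = full agonist response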
# Active calls of the source: *; / = not tested or not shown; ! = a repeat was not active. Sampled rows, rich in hits. Any-hit rate of the full collection: about 4.5%.
SMILES,CHO parental Ca,OX1R antag-1,TAAR1 ag,GPR7 antag,TAAR1 antagonist,OX1R antag-2,nonsel antag count,TAAR1 ant conf,Ga16 nonsel ag,TAAR1 ag count
CCOC(=O)Cc1csc(/N=C/c2c(O)n(-c3ccccc3C(F)(F)F)c(=O)c3ccccc23)n1,-21.2,15.2,15.7,-3.5,74.8*,-43.3,34.4*,56.3*,9.2,8.8
CCOC(=O)c1ccc2ncc(C(=O)OCC)c(Nc3ccc(N4CCOCC4)cc3)c2c1,-20.9,36.2,9.9,-8.5,57.3*,-24.6,36.2*,56.7*,5.9,3.4
O=C1[C@@H]2[C@H](C(=O)N1C[C@@H](COCc1ccccc1)Oc1cccc3c1S(=O)(=O)N(CCc1ccc(F)cc1)C[C@H](COCc1ccccc1)O3)[C@@H]1C=C[C@H]2C1,/,/,2.9,/,-6.8,/,/,/,/,/
COc1ccc2[nH]c(=O)c(CN(CC3CCCO3)C(=O)Nc3ccccc3OC)cc2c1 (stereo not drawn),/,/,16.4,-6.0,63.3*,/,29.5*,41.5,5.9,5.8
C/C(=N\NC(=O)COc1ccccc1[N+](=O)[O-])c1cccc(NC(=O)c2ccncc2)c1,-4.8,31.2,24.4,-10.1,86.3*,-8.4,38.1*,58.3*,15.3*,16.4
CCCCNc1c(-c2ccc(OC)c(SC(C)CC)c2)nc2ccc(C)cn12 (stereo not drawn),93.8*,60.3*,19.3,/,90.8*,86.7*,45.8*,57.8*,8.0,8.6
CCCCNc1c(-c2cccc(SC(C)CC)c2)nc2ccc(Cl)cn12 (stereo not drawn),-20.0,16.8,9.4,/,56.5*!,-14.0,19.1,27.3,4.1,5.6
O=C(NCc1ccccc1)[C@@H]1CCCN1C(=O)[C@H]1CCCN1C(=O)c1ccc(F)c(F)c1,/,/,0.1,/,-26.5,/,/,/,/,/
COc1cccc(CN(C)C(=O)c2cc(-c3cccs3)nc3ccccc23)c1,-25.6,36.4,9.9,-5.1,76.1*,-24.1,35.3*,58.3*,10.3,12.6
COC(=O)c1nn(-c2ccc(OC)cc2)c(=O)cc1NN,-15.3,18.6,6.0,8.7,-7.0,-4.3,/,/,/,/
O=C(/C=C/c1ccc([N+](=O)[O-])cc1)OCC(=O)N1CCCCCC1,-4.9,32.5,4.4,/,-13.2,-6.2,/,/,/,/
COc1ccc(S(=O)(=O)Nc2ccc3c(c2)C(=O)N([C@H](C)CO)C[C@H](C)[C@@H](CN(C)C(=O)NC(C)C)O3)cc1,-6.0,2.2,3.1,/,3.0,8.7,/,/,/,/
Cc1ccc(S(=O)(=O)N(CC(=O)N2CCc3ccccc3C2)c2ccc(Cl)c(Cl)c2)cc1,-20.8,57.4,0.0,-1.8,-21.7,2.8,/,/,/,/
CCCCN1CC(COc2ccc(OC)cc2)OCCS1(=O)=O (stereo not drawn),/,/,-1.5,/,-0.3,/,/,/,/,/
COc1ccc(-c2cc(C(=O)N(C)Cc3ccccc3F)c3ccccc3n2)cc1OC,-4.8,38.4,8.6,13.3,77.9*,-25.6,28.3*,43.6,6.7,5.2
O=C(Nc1cccc(Cl)c1Cl)c1ccc(-c2ccccc2)cc1,-5.6,14.3,15.4,-13.1,60.1*,-29.1,35.1*,89.8*,9.1,12.2
Nc1cc(Cl)ccc1C(=O)OCC(=O)NC1CCCCC1,30.5*,25.3,-2.0,-0.3,101.9*,17.2,11.0,7.9,3.3,11.8
O=[N+]([O-])c1cc(-n2cccc2)ccc1N1CCOCC1,-9.4,20.7,13.1,-12.2,59.6*,2.8,27.5*,39.9,10.3,10.9
CC(=O)c1cccc(NC(=O)COC(=O)[C@@H](NC(=O)OCc2ccccc2)C(C)C)c1,-15.3,18.6,19.7,-6.4,60.0*,-37.9,29.9*,49.8*,10.4,14.3
O=C(Nc1ccc(-c2cn3ccsc3n2)cc1)C1COc2ccccc2O1 (stereo not drawn),8.2,49.9,23.5,-1.5,59.6*,6.3,37.9*,56.4*,15.3*,11.0
CCOC(=O)c1nn(-c2ccccc2F)c(-c2ccccc2)c1C(=O)c1ccccc1,-9.9,4.0,4.9,-5.2,55.5*,-9.2,10.3,33.4,9.2,11.4
O=C1c2ccccc2C(=O)N1Cc1ccco1,-7.3,12.5,0.3,-9.2,11.3,-6.5,/,/,/,/
O=C(Cc1n[nH]c(=O)c2ccccc12)OCC(=O)N(Cc1ccccc1)Cc1ccccc1,-9.9,12.1,3.9,13.1,57.3*,-30.7,20.9,38.5,4.2,2.9
Cc1cc(/C=C2/SC(=S)N(c3ccc([N+](=O)[O-])cc3)C2=O)c(C)n1-c1cccnc1,8.0,18.4,7.2,-12.4,-8.1,-2.8,/,/,/,/
NCCCC(C(=O)O)N(C(=O)OCc1ccccc1)C(=O)OCc1ccccc1 (stereo not drawn),/,/,0.8,/,2.0,/,/,/,/,/
SMILES,CHO parental Ca,OX1R antag-1,TAAR1 ag,GPR7 antag,TAAR1 antagonist,OX1R antag-2,nonsel antag count,TAAR1 ant conf,Ga16 nonsel ag,TAAR1 ag count
OCc1cn(-c2ccccc2)nc1-c1ccc(-c2nn(-c3ccccc3)cc2CO)cc1,-10.2,4.1,20.6,-7.7,54.5*,-9.6,41.3*,60.9*,11.9*,12.3
O=C(NCc1ccccc1)C1=C[C@H](c2ccc3c(c2)OCO3)C[C@H](OCc2ccc(CO)cc2)O1,-11.6,29.9,9.6,/,58.9*,-13.3,24.7*,32.4,3.1,2.8
CC(=O)CCc1ccc(OCC(=O)Nc2cccc(S(=O)(=O)N(C)c3ccccc3)c2)cc1,/,/,10.3,/,74.0*,/,35.5*,52.2*,10.8,8.1
N#CCc1ccc(NC(=O)c2ccc(S(=O)(=O)N3CCCC3)cc2)cc1,0.7,9.6,22.7,-8.5,57.3*,2.6,29.8*,54.2*,15.3*,17.4
Cc1ccc(C(=O)Nc2ccc(S(=O)(=O)N3CCOCC3)cc2)cc1,-12.3,5.5,11.9,-1.4,-1.7,-11.8,/,/,/,/
O=C(COc1ccccc1)Nc1nc2cc3c(cc2s1)OCCO3,4.5,13.9,0.1,-11.1,6.5,2.3,/,/,/,/
